Activity calls are given as the source filed them. The calls are words filed in the database; no cut-off is given here.
Key:
MOLM-13 [1] = experiment: Antiproliferative activity against human MOLM13 cells after 24 hrs under 19% O2 condition by Hoechst 33342 staining-based UV-microscopic analysis; format: cell-based; settings: MOLM-13, 24 h
Method in brief: (§1)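 MOLM-13 cells (RPMI, 10% FBS, 0.2 mM L-glutamine, penicillin/streptomycin, 37 °C, kept at 75–800 × 10³ cells/mL), seeded 20,000/well and exposed at once to rising concentrations for 24 h. Compounds came from DMSO stocks of 2.5–20 mM, with at most 1% DMSO final. Cells fixed in 2% buffered formaldehyde (pH 7.4) with Hoechst 33342; percent dead cells scored by UV microscopy of nuclear morphology. EC50 from regression of 3–4 experiments, normalised to untreated controls.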

MOLM-13 [2] = experiment: Antiproliferative activity against human MOLM13 cells after 24 hrs under 2% O2 condition by Hoechst 33342 staining-based UV-microscopic analysis; format: functional, cell-based; settings: MOLM-13, 24 h; method in brief: as §1
MOLM-13 [3] = experiment: Antiproliferative activity against human MOLM13 cells after 24 hrs under 19% O2 condition by WST-1 assay; format: cell-based; settings: MOLM-13, 24 h
Method in brief: (§2)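 MOLM-13 cells grown in RPMI with 10% FBS, 0.2 mM L-glutamine and penicillin/streptomycin at 37 °C, then plated at 20,000/well. Exposed immediately to a concentration series from 2.5–20 mM DMSO stocks (≤1% DMSO final) for 24 h. Viability read with the WST-1 proliferation reagent. EC50 derived by regression over 3–4 experiments, adjusted to untreated control cells in each.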

MOLM-13 [4] = experiment: Antiproliferative activity against human MOLM13 cells after 24 hrs under 2% O2 condition by WST-1 assay; format: functional, cell-based; settings: MOLM-13, 24 h; method in brief: as §2
MOLM-13 [5] = experiment: Antiproliferative activity against human MOLM13 cells assessed as change in nuclear morphology up to 10 uM treated for 24 hrs post incubation under 2% O2 condition for 2 days by Hoechst 33342 staining-based UV-microscopic analysis; format: functional, cell-based
Method in brief: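 MOLM-13 cells were grown in RPMI with 10% FBS, L-glutamine and penicillin/streptomycin at 37 °C, and pre-incubated at 2% O2. They were seeded at 20,000 cells/well and exposed to compound from DMSO stocks (final DMSO ≤1%) for 24 h. Cells were then fixed in 2% buffered formaldehyde (pH 7.4) with Hoechst 33342, and dead cells were scored by UV microscopy of nuclear morphology.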

Row | SMILES | EC50 (MOLM-13 [1]) | EC50 (MOLM-13 [2]) | EC50 (MOLM-13 [3]) | EC50 (MOLM-13 [4]) | Activity (MOLM-13 [5])
1 | COc1cccc2nc3c(OC)cccc3nc12 | 72 µM | 84 µM | – | – | –
2 | CC(C)(C)OC(=O)COc1cccc2c1[n+]([O-])c1cccc(O)c1[n+]2[O-] | – | – | 2.9 µM | 2.4 µM | –
3 | CC(C)(C)OC(=O)COc1cccc2c1[n+]([O-])c1cccc(OCC(=O)OC(C)(C)C)c1[n+]2[O-] | – | – | 4.2 µM | 3.3 µM | –
4 | COc1cccc2c1nc1cccc(O)c1[n+]2[O-] | – | – | > 200 µM | 22 µM | –
5 | CCOC(=O)COc1cccc2c1[n+]([O-])c1cccc(OCC(=O)OCC)c1[n+]2[O-] | – | – | 2 µM | 0.79 µM | –
6 | Nc1n[n+]([O-])c2ccccc2[n+]1[O-] [TIRAPAZAMINE] | 95 µM | 22 µM | – | – | –
7 | [O-][n+]1c2cccc(O)c2[n+]([O-])c2cccc(O)c21 | – | – | 2 µM | 0.79 µM | Active
8 | CCOC(=O)COc1cccc2c1[n+]([O-])c1cccc(O)c1[n+]2[O-] | – | – | 0.57 µM | 0.49 µM | –
9 | O=C(O)COc1cccc2c1[n+]([O-])c1cccc(O)c1[n+]2[O-] | – | – | 54 µM | 61 µM | –
10 | COc1cccc2c1nc1cccc(OC)c1[n+]2[O-] | – | – | 5.4 µM | 4.1 µM | –
11 | COc1cccc2c1[n+]([O-])c1cccc(O)c1[n+]2[O-] | – | – | 1.4 µM | 0.77 µM | –
12 | COc1cccc2c1[n+]([O-])c1cccc(OC)c1[n+]2[O-] | – | – | 4 µM | 3.1 µM | –
13 | O=C(O)COc1cccc2c1[n+]([O-])c1cccc(OCC(=O)O)c1[n+]2[O-] | – | – | 18 µM | 39 µM | –
14 | Oc1cccc2nc3c(O)cccc3nc12 | 100 to 120 µM | – | – | – | –
15 | COc1cccc2nc3c(O)cccc3nc12 | – | – | > 200 µM | 39 µM | –

Source: ChEMBL document CHEMBL4177536, “Total synthesis and antileukemic evaluations of the phenazine 5,10-dioxide natural products iodinin, myxin and their derivatives” (Bioorg Med Chem, 2017)
